Assay results from different studies.
Protocols differ between the studies behind these lines.
Matrix: plasma

CC(=O)O[C@@H]1CC[C@@]2(C)[C@@H](CC[C@]3(C)[C@@H]2C(=O)C=C2[C@@H]4[C@@H](C)[C@H](C)CC[C@]4(C)CC[C@]23C)[C@@]1(C)C(=O)O — AUC(0-inf) (female Wistar rat; oral, 1 mg/kg, single dose): 50200 ng·h/mL
COc1ccc(-c2coc3cc(O)cc(O)c3c2=O)cc1 — AUC(0-inf) (rat; intravenous, 2 mg/kg): 683 ng·h/mL
C1=C/COCc2cc(ccc2OCCN2CCCC2)Nc2nccc(n2)-c2cccc(c2)COC/1 — AUC(0-inf) (male Sprague-Dawley rat; oral, 36 mg/kg): 3320 ng·h/mL
C[C@H]1Oc2cc(cnc2N)-c2c(nn(C)c2C#N)CN(C)C(=O)c2ccc(F)cc21 — AUC(0-inf) (Sprague-Dawley rat; intravenous, 1 mg/kg, single dose): 4470 ng·h/mL
COc1nc(-c2cccc(-c3ccccc3)c2C)ccc1CNCCNC(=O)CCCCCCCCCCC(=O)N1CCN(CCNC(=O)c2cc3c(=O)n4cccc(C)c4nc3n(CCc3cccs3)c2=N)CC1 — AUC(0-inf) (male Sprague-Dawley rat; oral, 40 mg/kg): 305 ng·h/mL
Cc1nc(Nc2ncc(C(=O)Nc3c(C)cccc3Cl)s2)cc(N2CCN(CCO)CC2)n1 — AUC(0-inf) (male Sprague-Dawley rat; oral, 5 mg/kg, single dose): 0.199 µM·h
CC[C@H](C)[C@H](NC(=O)[C@@H]1CCCN1C(=O)CNC(=O)[C@H](Cc1ccccc1)NC(=O)[C@H](CC(N)=O)NC(=O)[C@H](CC(N)=O)NC(=O)[C@H](CO)NC(=O)[C@H](CO)NC(=O)[C@H](Cc1c[nH]cn1)NC(=O)[C@H](CCCNC(=N)N)NC(=O)[C@H](CC(C)C)NC(=O)[C@H](Cc1ccccc1)NC(=O)[C@H](CCC(=O)O)NC(=O)[C@H](C)NC(=O)[C@H](CC(C)C)NC(=O)[C@H](CCCNC(=N)N)NC(=O)[C@H](CCC(N)=O)NC(=O)[C@@H](NC(=O)[C@H](C)NC(=O)[C@@H]1CSSC[C@H](NC(=O)[C@H](CCCCN)NC(=O)CC[C@H](NC(=O)CCCCCCCCCCCCCCCCCCC(=O)O)C(=O)O)C(=O)N[C@@H](CC(N)=O)C(=O)N[C@@H]([C@@H](C)O)C(=O)N[C@@H](C)C(=O)N[C@@H]([C@@H](C)O)C(=O)N1)[C@@H](C)O)C(=O)N[C@@H](CC(C)C)C(=O)N1CCC[C@H]1C(=O)N1CCC[C@H]1C(=O)N[C@H](C(=O)N[C@@H](CC(N)=O)C(=O)N[C@H](C(=O)NCC(=O)N[C@@H](CO)C(=O)N[C@@H](CC(N)=O)C(=O)N[C@H](C(=O)N1CCC[C@H]1C(N)=O)[C@@H](C)O)C(C)C)[C@@H](C)O — AUC(0-inf) (male Sprague-Dawley rat; subcutaneous, 30 nmol/kg, single dose): 5 µM·h
C[C@H]1[C@@H](O)O[C@@H]2O[C@@]3(C)CC[C@H]4[C@H](C)CC[C@@H]1[C@@]24OO3 — AUC(0-inf) (male Sprague-Dawley rat; oral, 10 mg/kg): 271 ng·h/mL
Cn1c(=O)c2[nH]cnc2n(C)c1=O — AUC(0-inf) (male Sprague-Dawley rat; intravenous, 22.5 mg/kg): 59400 ng·h/mL
C=CC(=O)N1CCC([C@@H]2CCNc3c(C(N)=O)c(-c4ccc(Oc5ccccc5)cc4)nn32)CC1 — AUC(0-inf) (Sprague-Dawley rat; oral, 16 mg/kg): 1460 ng·h/mL
COc1cc(-c2cc(C(C)=O)n3ccccc23)c(OC)cc1Cn1ccnc1 — AUC(0-inf) (male Sprague-Dawley rat; intravenous, 5 mg/kg): 4300 ng·h/mL
CONC(=O)c1cccc2c1cc(C)n2-c1nc2c(c(NCc3ccccc3)n1)CCCN2 — AUC(0-inf) (male Sprague-Dawley rat; oral, 10 mg/kg, single dose): 38.9 ng·h/mL
O=C1CCC(N2Cc3cc(C4CCN(Cc5ccccc5)CC4)ccc3C2=O)C(=O)N1 (stereo not drawn) — AUC(0-inf) (male Sprague-Dawley rat; oral, 3 mg/kg): 349 ng·h/mL
COc1ccc(N(Cc2csc(-c3ccccc3)n2)C(=O)CCCCCC(=O)NO)cc1 — AUC(0-inf) (female Sprague-Dawley rat; oral, 30 mg/kg): 32.4 ng·h/mL
CNC(=O)c1cc(Oc2ccc(NC(=O)Nc3ccc(Cl)c(C(F)(F)F)c3)cc2)ccn1 — AUC(0-inf) (male Sprague-Dawley rat; oral, 100 mg/kg, single dose): 18400 ng·h/mL
